Test [1] relates to Candida albicans. Kind of test: In vivo antifungal activity administered orally against Candida albicans infections in mice. The test is classed as functional. The settings on record: po. The procedure, abridged:
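X-irradiated (400 r, 24 h prior) male ICR mice infected iv with 2 × 10^6 C. albicans A26 cells. Oral gavage in cremophor (5%)/linoleic acid (8%)/water vehicle, b.i.d. × 4 starting immediately post-infection. 10 mice per dose level. Study ends at day 7; ED50 = dose giving 50% survival, by Reed-Muench.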

For test [2], the system named is Candida albicans. Kind of test: In vivo antifungal activity administered intraperitoneally against Candida albicans infections in mice. The test is classed as functional. The note with it: ip. The procedure, abridged: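 Male ICR mice (18-20 g), X-irradiated with 400 r 24 h before iv tail-vein infection with 2 × 10^6 C. albicans A26 cells in saline. Compounds suspended in β-cyclodextrin, given parenterally at 0, 4, 24 and 48 h post-infection. 10 mice per dose, top dose 10 mg/kg with 2-fold dilutions down to 0.039 mg/kg. 7-day survival; ED50 by Reed-Muench.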

In test [3] the target is Beta-1,3-glucan synthase (Candida albicans) (UniProt O13428). Kind of test: In vitro inhibition of glucan synthase obtained from Candida albicans at a concentration of 10 ug/mL. The procedure, abridged:
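Purified, solubilized β-(1,3)-D-glucan synthase prepared from C. albicans. Percent inhibition measured at 10 µg/mL compound, single determination.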

Test [4] relates to Candida albicans. Kind of test: Antifungal activity against Candida albicans. The format is functional. In a few lines:
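Broth microdilution, C. albicans A26 (ATCC 62342) grown on Sabouraud dextrose agar at 35 °C; inoculum 1 × 10^5 conidia/mL in antibiotic 3 broth. Compounds dissolved at 1.0 mg/mL in methanol, 2-fold serial dilutions from 80 µg/mL, duplicate. Read after 48 h at 35 °C. MIC = lowest concentration completely inhibiting visible growth.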

Structures are written as SMILES. Converted amounts (≈) assume the structure as drawn. Numbered stars: 1 amine (or outer) side, 2 acyl side, 3 side chain; on linkers, the order of the positions; unused ones are H or OH. Bridge positions count the residues as written; N and C are the ends. Square brackets hold non-standard residues; d marks the D form. Peptide text beside a SMILES is read from it. * marks the point of attachment. pTerphenylCO(4''-OnC5H11) = CCCCCOc1ccc(-c2ccc(-c3ccc(C(=O)*)cc3)cc2)cc1; Orn(4R-OH,5R-OH) = O=C([C@H](C[C@@H](O)[C@@H](O)N[*:3])N[*:1])[*:2]; Benzoyl(4-(biphenyl-4-yl)) = O=C(c1ccc(-c2ccc(-c3ccccc3)cc2)cc1)*; hTyr(3S-OH,4S-OH) = N[C@H](C(=O)O)[C@H](O)[C@@H](O)c1ccc(O)cc1; Benzoyl(4-(4-OctO-Ph)) = CCCCCCCCOc1ccc(-c2ccc(C(=O)*)cc2)cc1; Pro(3S-OH,4S-Me) = C[C@H]1CN[C@H](C(=O)O)[C@H]1O; Benzoyl(4-octyloxy) = CCCCCCCCOc1ccc(C(=O)*)cc1; Hyp = O=C(O)[C@@H]1C[C@@H](O)CN1 Some results are limits rather than exact numbers.

Sequence of Beta-1,3-glucan synthase (Candida albicans) (O13428 as listed by the source): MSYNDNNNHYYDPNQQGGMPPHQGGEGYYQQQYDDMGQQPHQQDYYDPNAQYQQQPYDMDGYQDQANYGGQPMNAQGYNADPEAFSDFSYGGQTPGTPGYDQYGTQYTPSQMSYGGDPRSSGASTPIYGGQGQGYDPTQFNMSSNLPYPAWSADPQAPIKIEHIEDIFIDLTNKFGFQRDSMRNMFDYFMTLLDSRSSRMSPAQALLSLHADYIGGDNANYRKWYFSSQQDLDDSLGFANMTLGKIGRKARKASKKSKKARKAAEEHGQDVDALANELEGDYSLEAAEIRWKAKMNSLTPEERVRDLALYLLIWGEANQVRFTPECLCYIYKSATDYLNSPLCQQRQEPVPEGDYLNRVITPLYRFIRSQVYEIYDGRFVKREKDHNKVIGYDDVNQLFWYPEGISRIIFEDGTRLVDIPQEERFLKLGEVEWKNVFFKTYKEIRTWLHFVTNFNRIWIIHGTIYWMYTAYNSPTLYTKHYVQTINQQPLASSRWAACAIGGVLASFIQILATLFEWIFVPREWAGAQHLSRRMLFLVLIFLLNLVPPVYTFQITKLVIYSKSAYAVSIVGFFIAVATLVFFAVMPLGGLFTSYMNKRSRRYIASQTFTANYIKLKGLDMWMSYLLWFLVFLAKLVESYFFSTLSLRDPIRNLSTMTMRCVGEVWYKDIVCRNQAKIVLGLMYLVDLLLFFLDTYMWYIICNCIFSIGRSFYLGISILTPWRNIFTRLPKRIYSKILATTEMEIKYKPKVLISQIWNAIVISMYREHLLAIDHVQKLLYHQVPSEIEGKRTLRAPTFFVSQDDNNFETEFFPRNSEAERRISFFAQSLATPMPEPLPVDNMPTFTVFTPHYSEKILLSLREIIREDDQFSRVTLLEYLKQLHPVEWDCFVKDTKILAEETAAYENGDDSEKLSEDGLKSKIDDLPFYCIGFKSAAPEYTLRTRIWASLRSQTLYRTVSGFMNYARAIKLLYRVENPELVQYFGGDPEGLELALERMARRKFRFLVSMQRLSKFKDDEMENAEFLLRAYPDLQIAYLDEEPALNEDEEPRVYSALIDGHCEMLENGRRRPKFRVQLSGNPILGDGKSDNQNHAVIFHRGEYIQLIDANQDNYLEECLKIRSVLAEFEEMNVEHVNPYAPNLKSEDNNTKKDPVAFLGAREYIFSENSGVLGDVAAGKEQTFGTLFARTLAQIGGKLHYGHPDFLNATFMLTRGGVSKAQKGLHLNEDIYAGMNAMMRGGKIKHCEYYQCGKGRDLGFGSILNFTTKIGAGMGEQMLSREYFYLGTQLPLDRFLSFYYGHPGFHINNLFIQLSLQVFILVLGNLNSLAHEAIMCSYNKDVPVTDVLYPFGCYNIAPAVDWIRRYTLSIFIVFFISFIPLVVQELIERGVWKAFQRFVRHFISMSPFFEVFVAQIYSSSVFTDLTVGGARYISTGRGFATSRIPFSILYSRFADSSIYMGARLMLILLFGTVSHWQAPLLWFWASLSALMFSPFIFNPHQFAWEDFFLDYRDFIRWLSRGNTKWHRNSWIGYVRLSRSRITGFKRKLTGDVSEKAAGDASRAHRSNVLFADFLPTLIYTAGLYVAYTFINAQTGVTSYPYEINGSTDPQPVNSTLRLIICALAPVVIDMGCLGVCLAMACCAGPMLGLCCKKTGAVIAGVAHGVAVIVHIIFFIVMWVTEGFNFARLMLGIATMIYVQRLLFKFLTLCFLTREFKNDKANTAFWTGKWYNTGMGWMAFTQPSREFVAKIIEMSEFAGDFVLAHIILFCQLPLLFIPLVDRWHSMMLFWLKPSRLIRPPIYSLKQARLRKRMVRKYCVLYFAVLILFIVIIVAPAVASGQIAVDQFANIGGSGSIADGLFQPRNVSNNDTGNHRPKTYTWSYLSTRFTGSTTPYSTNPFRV

Consider `CCCCCCCCOc1ccc(-c2ccc(C(=O)N[C@H]3C[C@@H](O)[C@@H](O)NC(=O)[C@@H]4[C@@H](O)[C@@H](C)CN4C(=O)[C@H]([C@@H](C)O)NC(=O)[C@H]([C@H](O)[C@@H](O)c4ccc(O)cc4)NC(=O)[C@@H]4C[C@@H](O)CN4C(=O)[C@H]([C@@H](C)O)NC3=O)cc2)cc1` ({Benzoyl(4-(4-OctO-Ph))}-[Orn(4R-OH,5R-OH)]T[Hyp][hTyr(3S-OH,4S-OH)]T[Pro(3S-OH,4S-Me)]; lactam 1-C), for which the ED50 in test [1] worked out at 27.3 mg/kg; in test [2] it was 0.5 mg/kg. In test [3], this compound gave an inhibition of 81.5%. Besides, in test [4], the MIC stood at 0.0025 µg/mL (≈ 0.00226 µM).
For `C[C@@H](O)[C@@H]1NC(=O)[C@H]([C@H](O)[C@@H](O)c2ccc(O)cc2)NC(=O)[C@@H]2C[C@@H](O)CN2C(=O)[C@H]([C@@H](C)O)NC(=O)[C@@H](NC(=O)c2ccc(-c3ccc(-c4ccccc4)cc3)cc2)C[C@@H](O)[C@@H](O)NC(=O)[C@@H]2[C@@H](O)[C@@H](C)CN2C1=O` ({Benzoyl(4-(biphenyl-4-yl))}-[Orn(4R-OH,5R-OH)]T[Hyp][hTyr(3S-OH,4S-OH)]T[Pro(3S-OH,4S-Me)]; lactam 1-C), in that order: > 50 mg/kg, 1.3 mg/kg, 78.8% and 0.078 µg/mL (≈ 0.074 µM).
For `CCCCCOc1ccc(-c2ccc(-c3ccc(C(=O)N[C@H]4C[C@@H](O)[C@@H](O)NC(=O)[C@@H]5[C@@H](O)[C@@H](C)CN5C(=O)[C@H]([C@@H](C)O)NC(=O)[C@H]([C@H](O)[C@@H](O)c5ccc(O)cc5)NC(=O)[C@@H]5C[C@@H](O)CN5C(=O)[C@H]([C@@H](C)O)NC4=O)cc3)cc2)cc1` [ANIDULAFUNGIN] ({pTerphenylCO(4''-OnC5H11)}-[Orn(4R-OH,5R-OH)]T[Hyp][hTyr(3S-OH,4S-OH)]T[Pro(3S-OH,4S-Me)]; lactam 1-C), in that order: 7.8 mg/kg, 0.3 mg/kg, 75% and 0.005 µg/mL (≈ 0.00438 µM).
As for `CCCCCCCCOc1ccc(C(=O)N[C@H]2C[C@@H](O)[C@@H](O)NC(=O)[C@@H]3[C@@H](O)[C@@H](C)CN3C(=O)[C@H]([C@@H](C)O)NC(=O)[C@H]([C@H](O)[C@@H](O)c3ccc(O)cc3)NC(=O)[C@@H]3C[C@@H](O)CN3C(=O)[C@H]([C@@H](C)O)NC2=O)cc1` [CILOFUNGIN] ({Benzoyl(4-octyloxy)}-[Orn(4R-OH,5R-OH)]T[Hyp][hTyr(3S-OH,4S-OH)]T[Pro(3S-OH,4S-Me)]; lactam 1-C), the ED50 in test [1] is > 400 mg/kg; in test [2], 7.6 mg/kg. For the same compound, in test [3], the inhibition is 76%. Also, the lowest concentration to inhibit growth in test [4] (MIC) was 0.312 µg/mL (≈ 0.303 µM).
